Bioassay records deposited in PubChem by several laboratories.
ABCG2 block: human ABCG2 inhibition, ABCB1 as counter-screen. inhibition, % at 6.6 µM. 0.1% of 190,000 active. Q9UNQ0. IgMXP3 cells, JC-1 efflux, flow cytometry;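 active = inhibition above 80%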;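 also: 0% = DMSO and 100% = nicardipine control wells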
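Test system: IgMXP3 cells (ABCG2) mixed with DDAO far-red-labelled CCRF-Adr cells (ABCB1). Reagent: JC-1 transporter substrate. Compound dosing: single test compound dose, 6.6 µM final. Times: 10 min compound exposure, 25 °C. Detection: flow cytometry of retained JC-1 fluorescence. Read-out basis: efflux inhibition in percent versus controls. Controls: nicardipine and DMSO wells.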
bCat nuc transl: modulators of beta-catenin nuclear translocation. HeLa beta-catenin nuclear translocation, immunofluorescence imaging. nuclear translocation activity, % at 5 µM. 0.3% of 190,000 active;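 active = nuclear translocation activity above 50% at 5 µM, with a well cell count of 50 or more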;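 also: per-cell ratio of nuclear to cytoplasmic median beta-catenin stain intensity; plate controls were DMSO negative control for no effect and GSK-3 inhibitor IX positive control for full effect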
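Test system: human HeLa cell line; Doses: 5 µM primary, 0.02–20 µM confirmation; Incubation: 24 h compound exposure, 37°C; Detection: beta-catenin immunofluorescence imaging with DAPI; Read-out: beta-catenin nuclear/cytoplasmic ratio, % activation.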
MT stabilizer: microtubule stabilizers in HeLa cells | HeLa tubulin immunostaining HCS, 24 h; share of cells brighter than vehicle mean+2SD | % tubulin-high responders, % at 10 µM | 0.83% of 200,000 active | AID 2205;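 active = plate Z-score above 3 for both tubulin-high and condensed-nucleus cell shares, with cell loss under 80%, at 10 µM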;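 also: anti alpha tubulin signal scored within the nucleus-defined area of each cell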
ABCB1 block: blocks JC-1 efflux by human ABCB1 transporter; CCRF-Adr cells, flow cytometry; inhibition, % at 6.6 µM; 0.067% of 190,000 active; in the data active = inhibition above about 40%;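 also: 0% = vehicle and 100% = reference inhibitor; higher value means more JC-1 retained so stronger ABCB1 efflux block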
PKD1 kinase inh: inhibitors of human PKD1 kinase; 0.056% of 200,000 active; PKD1 kinase fluorescence polarization assay; inhibition, % (test concentration not listed); Q15139; in the data active = inhibition above about 50%
Target sequence (Q15139 whole entry, looked up): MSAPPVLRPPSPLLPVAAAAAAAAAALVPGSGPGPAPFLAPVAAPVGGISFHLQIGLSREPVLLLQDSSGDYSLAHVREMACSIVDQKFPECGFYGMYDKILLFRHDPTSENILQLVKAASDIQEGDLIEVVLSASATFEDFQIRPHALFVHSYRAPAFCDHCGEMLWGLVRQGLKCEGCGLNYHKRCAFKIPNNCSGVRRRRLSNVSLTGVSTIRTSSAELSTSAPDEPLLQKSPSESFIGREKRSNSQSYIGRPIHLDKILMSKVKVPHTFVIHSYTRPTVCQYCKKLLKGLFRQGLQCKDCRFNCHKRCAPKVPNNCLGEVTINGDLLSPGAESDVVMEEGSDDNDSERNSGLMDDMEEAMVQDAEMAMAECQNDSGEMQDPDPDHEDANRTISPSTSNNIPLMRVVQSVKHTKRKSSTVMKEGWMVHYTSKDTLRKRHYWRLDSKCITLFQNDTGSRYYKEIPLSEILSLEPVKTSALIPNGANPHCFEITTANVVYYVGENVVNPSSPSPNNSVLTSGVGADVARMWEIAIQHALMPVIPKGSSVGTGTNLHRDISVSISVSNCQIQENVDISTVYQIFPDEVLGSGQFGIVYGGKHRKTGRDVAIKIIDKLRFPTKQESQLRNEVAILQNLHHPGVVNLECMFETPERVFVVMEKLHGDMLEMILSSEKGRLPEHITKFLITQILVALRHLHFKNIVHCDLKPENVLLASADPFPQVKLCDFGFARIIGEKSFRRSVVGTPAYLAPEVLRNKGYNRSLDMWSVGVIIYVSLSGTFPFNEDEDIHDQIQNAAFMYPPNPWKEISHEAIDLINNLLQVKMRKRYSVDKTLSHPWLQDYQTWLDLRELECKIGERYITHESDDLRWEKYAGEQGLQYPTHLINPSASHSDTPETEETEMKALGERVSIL
* marks the source's active call; other numbers are inactive results; / = no result given. Compounds with a hit are over-represented: about 1% of the library has one in this group of screens.

SMILES	ABCG2 block	bCat nuc transl	MT stabilizer	ABCB1 block	PKD1 kinase inh
CC/C(=N\NC(=O)CCC(=O)NCc1ccccc1)c1ccc(O)cc1	2.7	42.8	11.6*	0.2	-0.7
Cc1ccc(Nc2nc(-c3c(C)nc4ccccn34)cs2)cc1	27.2	111.8*	16.9*	-1.0	-6.7
CCOc1cc(S(=O)(=O)N2CCC(Cc3ccccc3)CC2)c(OCC)cc1-n1cnnn1	7.2	-7.8	2.5	1.4	8.1
CC1(C)CC(NCCN2CCN(C3=CC(=C(C#N)C#N)CC(C)(C)C3)CC2)=CC(=C(C#N)C#N)C1	5.0	-2.0	3.8	-0.1	-5.3
CSc1nnc2c3cc(C)ccc3n(Cc3ccccc3)c2n1	4.3	-2.2	1.1	0.6	4.3
Cc1ccccc1S(=O)(=O)NC1=NCCCCC1	-2.4	0.2	14.5*	-0.1	-13.3
OC(CNC1CCCC1)COc1ccc(-c2ccccc2)cc1 (configuration not stated)	13.6	0.6	1.6	0.7	-5.9
Cc1cc(Nc2nc3ccccc3nc2Cl)n(-c2ccccc2)n1	4.2	/	12.5*	1.0	-6.3
O=C(N/N=C/c1ccccc1Cl)c1n[nH]c2c1CCCC2	1.9	1.4	3.3	0.1	-2.8
COc1ccccc1N=CC1=C(O)CC(c2ccccc2)CC1=O (configuration not stated)	10.9	96.5*	4.7	1.0	-14.4
CCOc1cc(S(=O)(=O)NCc2ccncc2)ccc1Cl	-1.9	-1.4	4.7	-0.4	-6.0
O=C(OCCN1C(=O)c2cccc3c(N4CCOCC4)ccc(c23)C1=O)c1cccc(Cl)c1	6.8	55.9*	16.4*	3.8	0.2
CCOC(=O)c1ccccc1NC(=O)CN(c1ccc(OCC)cc1)S(C)(=O)=O	10.1	69.0*	12.9	1.7	5.4
CCOc1ccc(S(=O)(=O)N(C(=O)c2ccco2)c2cc3sc(=O)oc3c3ccccc23)cc1	-2.0	0.4	19.1*	-0.2	-7.3
Cc1ccccc1-n1c(SCC(=O)N/N=C/c2sccc2C)nc2ccccc2c1=O	4.2	0.5	14.2*	1.5	-4.5
Cc1cc(C(=O)COc2ccc(-c3nnco3)cc2)c(C)n1Cc1ccccc1	1.2	0.7	2.1	0.4	-11.2
Cc1cccc(S(=O)(=O)C(C#N)c2nc3ccccc3nc2N2CCOCC2)c1 (configuration not stated)	0.0	-2.3	1.0	0.4	6.1
O=C(Nc1nc2ccc(C(=O)N3CCCCC3)cc2s1)C1CCCCC1	5.6	0.6	15.7*	0.9	-1.5
Cc1ccc(C(=O)NN(C)c2nc3ccccc3nc2C(F)(F)F)cc1	1.1	10.7	40.9*	0.1	-8.0
Cc1ccc(NC(=S)N/N=C/c2c(Cl)cccc2Cl)c(C)c1	2.5	99.4*	13.4*	-0.2	-1.2
Cc1noc(C)c1COc1cccc(C(=O)OC(C)C(=O)Nc2ccc3c(c2)OCO3)c1 (configuration not stated)	2.7	95.0*	25.5*	1.0	-7.7
Cc1ccc2nc(/C(C#N)=N/O)[nH]c2c1	3.0	/	1.5	0.3	1.1
O=C(CNc1cccc2ccccc12)N/N=C/C(Br)=C/c1ccccc1	-0.7	-0.4	47.7*	-0.6	0.9
N#C/C(C(=O)NCCc1ccccc1)=C1/N=C(NC(=O)c2cccs2)c2ccccc21	-1.6	48.7	11.7*	0.0	-0.7
Cc1ccccc1C1(CCN2CCCCC2)CCOC(C)(C)C1 (configuration not stated)	6.5	/	1.6	0.7	-1.5
SMILES	ABCG2 block	bCat nuc transl	MT stabilizer	ABCB1 block	PKD1 kinase inh
CCOc1ccc(CSC2=NCCN2)cc1Cl	4.0	-0.8	5.1	0.8	6.3
CN(C)S(=O)(=O)c1cccc(NC(=O)c2cc(-c3cccs3)nn2-c2cccc(Cl)c2)c1	-1.6	30.0	13.4*	-0.1	-13.9
Cc1ncsc1CCOC(=O)C1C2CC3CC(C2)CC1C3 (configuration not stated)	-0.5	-1.4	3.0	-0.1	-7.8
CCc1ccc(NC(=O)CSC2=C(C#N)C(c3ccco3)C3=C(CCCC3=O)N2)cc1 (configuration not stated)	2.2	-6.2	5.1	0.9	-6.2
Cc1c(/C=N\NC(=O)c2csc3ccccc23)cnn1C	2.1	/	5.1	0.0	-10.9
COc1ccc(N2CCN(C(=O)c3ccc(SC)cc3OC)CC2)cc1	-0.4	0.0	2.2	-0.2	9.0
Nc1cc(=O)[nH]c(SCC(=O)N2CCCCC2)n1	1.9	0.4	1.9	0.7	6.8
COc1cc(C(=O)OC(C)C(=O)Nc2ccc3c(c2)OCO3)ccc1OCc1c(C)noc1C (configuration not stated)	4.5	-0.4	2.4	1.1	-12.2
N#CC1=C(N)Oc2cc(N)ccc2C1c1cccnc1 (configuration not stated)	17.3	-0.4	23.8*	0.1	-1.8
O=C(O)c1cc(C(=O)C2CCCCC2)c[nH]1	1.6	-1.6	4.0	0.1	111.9*
COc1cc(C2Nc3ccc4ncccc4c3C3=C2C(=O)CCC3)ccc1O (configuration not stated)	18.9	-1.7	26.8*	1.8	-14.1
Cc1cc2nc(-c3ccc(SCC(=O)NC(C)C)nc3)[nH]c2cc1C	1.8	2.3	4.9	0.2	5.2
Cc1onc(-c2c(Cl)cccc2Cl)c1C(=O)N1CCN(c2ccccc2)CC1	15.3	0.5	21.1*	1.8	2.8
CCn1ncc(/C=N\NC(=O)c2csc3ccccc23)c1C	0.0	129.3*	48.2*	0.8	-3.2
COc1ccc(C)c(-n2c(=O)n(Cc3ccccc3)c(=O)c3[nH]cnc32)c1	/	0.4	/	/	/
Cc1ccc2nc(-c3ccc(NC(=S)NC(=O)C(C)C)cc3)sc2c1	0.5	-1.4	1.7	-0.2	-2.1
COC(=O)c1ccc(C)c(NS(=O)(=O)c2ccc(C)c([N+](=O)[O-])c2)c1	2.2	-2.9	2.6	0.8	-16.9
Cc1noc(C)c1CSc1nc2[nH]ncc2c(=O)n1-c1ccccc1	11.8	2.8	24.5*	18.6	7.0
CC(=O)N1CCN(CC(=O)Nc2ccccc2Sc2ccccc2)CC1	-1.4	-4.7	2.6	0.5	-13.1
O=C(OCC#Cc1c(COC(=O)c2ccccc2)nnn1Cc1ccccc1)c1ccccc1	/	-2.3	/	/	/
Cc1cccc(Cc2c(C)nc3nc(SCC(=O)NCc4ccco4)nn3c2C)c1	-0.4	1.2	20.5*	0.5	-8.6
CCN(CC)c1ccc(NC(=O)c2ccc3c(c2)c(C)c(C)n3C)cc1	-1.9	/	14.0*	-1.2	0.0
Cc1nc(NC(=O)/C=C/c2ccccc2)sc1C(=O)N1CCCCC1	2.2	0.3	2.2	1.4	1.5
COc1ccccc1C1CC(=O)NC(SCC(=O)Nc2ccccc2)=C1C#N (configuration not stated)	0.3	0.7	1.9	0.1	8.0
CC1CCc2nc(/C(C#N)=C/c3ccncc3)sc2C1 (configuration not stated)	20.4	-1.5	3.3	-0.1	0.5
CSc1nc2ccccc2cc1/C=C(\C#N)c1cccc(C)c1	3.0	/	27.0	0.1	-6.5
